Yeast growth inh – reduces growth of yeast BB579 in restrictive medium | AID 804 | S. cerevisiae BB579 growth, OD615, 48 h | inhibition, % at 10 µM | 140,000 tested, 0.51% active;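 active means inhibition above a set limit, 3 SD over the mean compound inhibition, cut at about 44% in these data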
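Test system: S. cerevisiae DeaD strain BB579 yeast; Medium: restrictive CSMM-D medium; Compound: one dose, 10 µM compound with 0.25% DMSO; Incubation: 4 h cell preincubation, 48 h compound exposure, 30 °C humidified; Signal: OD at 615 nm; Benchmarks: amphotericin B at 10 µg/mL as positive control.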
KCC2 mod – modulates chloride dependent transport by human KCC2; Q9H2X9; KCC2 cells, thallium flux FluoZin-2 fluorescence; B-score of Tl+ flux slope (higher = more flux/activation; lower = inhibition) at 10 µM; 190,000 tested, 2.2% active; AID 1456;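 active means thallium flux slope and its plate-corrected score both differing from the plate sample mean at a set confidence after two filtering rounds, in either direction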;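 further: slope of fluorescence scaled to starting intensity during 10 to 20 s after thallium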
RAM network inh – inhibitors of the yeast RAM network | S. cerevisiae dse1pr::URA3 reporter, 5-FOA growth OD615, 2 d; analog-sensitive cbk1-as2 kinase mutant strain | inhibition, % at 50 µM | 190,000 tested, 1.8% active | AID 868;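 active means inhibition above a set limit, 3 SD over mean compound inhibition, cut at about 8.4% in these data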;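 further: inhibition rescues growth on 5-FOA so higher OD means more RAM inhibition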
WT yeast gro inh – growth inhibition of WT yeast, mitochondrial fusion screen. inhibition, % at 10 µM. mitochondrial fusion phenotypic screen, WT strain. AID 1362. 190,000 tested, 2.1% active; in the data active means inhibition above about 58%; tested in S. cerevisiae
Yeast life ext – extends the lifespan of yeast; S. cerevisiae growth with nicotinamide, OD615; deaD strain in restrictive glucose medium; 130,000 tested, 0.68% active; inhibition of the nicotinamide effect, % at 10 µM;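 active means inhibition above a set limit, placed 3 SD over the median of all compounds, cut at about 26% in these data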
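assay system = DeaD-strain S. cerevisiae | buffer or medium = restrictive glucose medium | reagent = 1.5 mM nicotinamide | compound = 10 µM single point, 0.25% DMSO | incubation = 48 h compound exposure at 30 °C, humidified | signal = OD615 measurement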
KCC2 secondary – confirmation of human KCC2 transport modulators | HEK293-KCC2, thallium flux, FluoZin2 fluorescence; stronger effect = higher value | 3,700 tested, 15% active | shares compounds with KCC2 mod | normalised thallium flux (F/F0 slope) at 10 µM | AID 1713;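 active means thallium flux slope above the same plate's solvent-only control mean plus 3 SD; inconclusive means the two replicate wells disagree; inactive means no significant difference from solvent-only control wells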
KCC2 bumet counter – thallium flux persisting under bumetanide in KCC2 cells, counter-screen secondary assay. shares compounds with KCC2 mod. HEK293-KCC2 + bumetanide/ouabain, thallium flux FluoZin2; stronger effect = higher value. normalized thallium flux at 10 µM. 3,700 tested, 49% active. AID 1714;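 active means thallium entry rate above the same plate's blocked-transporter control wells by more than 3 SD; inconclusive means the two repeat wells disagree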;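 further: raw slope of fluorescence over initial fluorescence between 10 and 20 s after thallium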
KCC2 sec2 – KCC2 (human) modulation, second secondary assay; shares compounds with KCC2 mod; 3,700 tested, 23% active; HEK293-KCC2, thallium flux FluoZin2 fluorescence; actives lie on both sides; F/F0 rise rate, 10–20 s post-thallium; normalized thallium flux at 10 µM;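 active means thallium flux slope more than 3 SD above or below the plate's solvent-only control mean, mostly below; inconclusive means the two repeat wells disagreed; inactive means no significant shift from solvent-only controls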
HEK293 Tl flux – acts in parental HEK cells, KCC2 counter-screen; shares compounds with KCC2 mod; HEK293 parental cells, thallium flux FluoZin2, ouabain; baseline-ratio fluorescence slope, 10–20 s after thallium; thallium flux rate (normalised fluorescence) at 10 µM; 3,700 tested, 46% active; AID 1716;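 active means thallium flux rate significantly above the same plate's solvent-only control wells, beyond their mean plus 3 SD; inconclusive means the two replicate wells gave conflicting results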
KCC2 retest ouab – confirmation of human KCC2 modulators with ouabain. shares compounds with KCC2 mod. HEK293-KCC2, thallium flux FluoZin2 fluorescence; bidirectional: low = inhibitor, high = activator. raw Tl+ flux slope (below DMSO = inhibition, above = activation) at 10 µM. 3,700 tested, 48% active. AID 1717;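 active means thallium flux slope beyond 3 SD from same-plate DMSO control mean in most replicates, usually higher, sometimes lower; inconclusive means repeat tests gave conflicting results; inactive means no significant difference from controls in most replicates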;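 further: slope of initial-normalized fluorescence between seconds 10 and 20 after thallium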
HEK293 Tl flux2 – parental HEK flux effect, counter-screen 2 | HEK293 parental, thallium flux FluoZin-2 fluorescence slope | shares compounds with KCC2 mod | 3,700 tested, 33% active | thallium flux slope at 10 µM | AID 1718;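 active means thallium flux slope above the same plate's solvent-control mean plus 3 SD in both duplicate wells; inconclusive means duplicate wells that disagreed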;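 further: run without ouabain in cells lacking the KCC2 cotransporter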
Numbers stand for hits; - = inactive; ? = inconclusive; . = not tested or not shown. Sampled rows, rich in hits. Any-hit rate of the full collection: about 5.5%.

SMILES	Yeast growth inh	KCC2 mod	RAM network inh	WT yeast gro inh	Yeast life ext	KCC2 secondary	KCC2 bumet counter	KCC2 sec2	HEK293 Tl flux	KCC2 retest ouab	HEK293 Tl flux2
O=C1OC(Nc2ccc(F)cc2F)c2ccccc21 (stereo not drawn)	-	.	-	-	-	-	-	-	-	-	-
Cc1cccc(-c2nnc(NC(=O)c3ccc(Cl)cc3)o2)c1	-	91	-	-	-	0.07	0.16	0.077	?	0.12	0.072
CCOC(=O)N(CC)OC(=O)Nc1ccc(Cl)cc1	-	.	-	-	-	.	.	.	.	.	.
CC(NC(=O)CCSc1nc(-c2ccc3c(c2)OCO3)cc(C(F)(F)F)n1)c1ccccc1 (stereo not drawn)	-	-	-	-	-	.	.	.	.	.	.
Cc1ccc2[nH]c(=O)c(CN(CCc3ccccc3)Cc3nnnn3CC3CCCO3)cc2c1 (stereo not drawn)	-	-4.29	-	-	-	?	-	?	-	-	-
COc1ccc(OCc2nnc(SCc3ccc(C(=O)O)cc3)o2)cc1	.	-	-	-	.	.	.	.	.	.	.
Cc1ccc(C(=O)NC(=S)NNS(=O)(=O)c2ccc(C)cc2)cc1	-	6.2	-	-	-	0.017	0.023	-	0.0092	-	0.012
Fc1ccc(NC(=S)Nc2nccs2)cc1	.	77	-	-	.	0.03	0.064	?	0.1	0.083	0.026
COc1ccc(CNn2c(-c3cccc(C)c3)nc3ccccc3c2=O)cc1OC	-	.	-	-	-	-	-	-	-	-	-
O=C(C(=O)N1CCN(c2ccc(F)cc2)CC1)c1c[nH]c2ccccc12	.	-3.54	10.3	-	.	-	-	0.0249	-	?	-
C=CCn1c(O)c(N=NC(=S)Nc2ccc(OC)cc2)c2ccccc21	-	53.1	-	-	-	-	0.061	0.0639	0.0591	0.0585	0.0495
COc1ccc(C(=O)C2CCCN(Cc3ccc(Sc4nncn4C)o3)C2)cc1F (stereo not drawn)	.	-	-	-	.	.	.	.	.	.	.
COc1ccc(C(=O)NC2CC(C)(C)Cc3occc32)cc1 (stereo not drawn)	-	-	-	-	-	.	.	.	.	.	.
O=P(CCN1CCCCC1)(c1ccccc1)c1ccccc1	-	-17	-	-	-	-	-	-	-	-	-
O=C(NC(=S)Nc1ccccc1O)c1ccc(Cl)cc1Cl	.	5.2	-	-	.	-	0.013	-	0.013	?	0.013
COc1ccc2[nH]c(=O)c(CN(C)C(=O)c3cccs3)cc2c1	.	-	.	.	.	.	.	.	.	.	.
COc1cc(OC)c(NS(=O)(=O)c2ccc(Cl)c(C(=O)OC(C)C(=O)N3CCCC3)c2)cc1Cl (stereo not drawn)	-	-	-	-	-	.	.	.	.	.	.
NNC(=O)C(Cc1c[nH]c2ccccc12)NC(=O)c1ccccc1 (stereo not drawn)	.	-	.	.	.	.	.	.	.	.	.
O=[N+]([O-])c1ccc(-c2cnc[nH]2)cc1	.	-	.	.	.	.	.	.	.	.	.
Cc1ccc(C2CCN(C(=S)NC(C)(C)C)C2)cc1 (stereo not drawn)	.	-	-	-	.	.	.	.	.	.	.
S=C(NCc1ccccc1Cl)NC1CCCC1	-	-	-	-	-	.	.	.	.	.	.

Screening results: PubChem BioAssay, several laboratories
